Measurements published in ChEMBL document CHEMBL2163325, “Discovery of phosphoinositide 3-kinases (PI3K) p110β isoform inhibitor 4-[2-hydroxyethyl(1-naphthylmethyl)amino]-6-[(2S)-2-methylmorpholin-4-yl]-1H-pyrimidin-2-one, an effective antithrombotic agent without associated bleeding and insulin resistance” (Bioorg Med Chem Lett, 2012).

Tests used:
Homo sapiens = species: Homo sapiens; assay: Selectivity ratio of IC50 for human PI3K p110alpha to IC50 for human PI3K p110beta
[1] = target: Phosphatidylinositol 4,5-bisphosphate 3-kinase catalytic subunit beta isoform (Homo sapiens, UniProt P42338); assay: Inhibition of human recombinant His6-tagged PI3K p110beta expressed in baculovirus infected cells using DiC8-PI(4,5)P2 as substrate after 20 mins by AlphaScreen assay
Chain of Phosphatidylinositol 4,5-bisphosphate 3-kinase catalytic subunit beta isoform (P42338 whole entry, canonical isoform): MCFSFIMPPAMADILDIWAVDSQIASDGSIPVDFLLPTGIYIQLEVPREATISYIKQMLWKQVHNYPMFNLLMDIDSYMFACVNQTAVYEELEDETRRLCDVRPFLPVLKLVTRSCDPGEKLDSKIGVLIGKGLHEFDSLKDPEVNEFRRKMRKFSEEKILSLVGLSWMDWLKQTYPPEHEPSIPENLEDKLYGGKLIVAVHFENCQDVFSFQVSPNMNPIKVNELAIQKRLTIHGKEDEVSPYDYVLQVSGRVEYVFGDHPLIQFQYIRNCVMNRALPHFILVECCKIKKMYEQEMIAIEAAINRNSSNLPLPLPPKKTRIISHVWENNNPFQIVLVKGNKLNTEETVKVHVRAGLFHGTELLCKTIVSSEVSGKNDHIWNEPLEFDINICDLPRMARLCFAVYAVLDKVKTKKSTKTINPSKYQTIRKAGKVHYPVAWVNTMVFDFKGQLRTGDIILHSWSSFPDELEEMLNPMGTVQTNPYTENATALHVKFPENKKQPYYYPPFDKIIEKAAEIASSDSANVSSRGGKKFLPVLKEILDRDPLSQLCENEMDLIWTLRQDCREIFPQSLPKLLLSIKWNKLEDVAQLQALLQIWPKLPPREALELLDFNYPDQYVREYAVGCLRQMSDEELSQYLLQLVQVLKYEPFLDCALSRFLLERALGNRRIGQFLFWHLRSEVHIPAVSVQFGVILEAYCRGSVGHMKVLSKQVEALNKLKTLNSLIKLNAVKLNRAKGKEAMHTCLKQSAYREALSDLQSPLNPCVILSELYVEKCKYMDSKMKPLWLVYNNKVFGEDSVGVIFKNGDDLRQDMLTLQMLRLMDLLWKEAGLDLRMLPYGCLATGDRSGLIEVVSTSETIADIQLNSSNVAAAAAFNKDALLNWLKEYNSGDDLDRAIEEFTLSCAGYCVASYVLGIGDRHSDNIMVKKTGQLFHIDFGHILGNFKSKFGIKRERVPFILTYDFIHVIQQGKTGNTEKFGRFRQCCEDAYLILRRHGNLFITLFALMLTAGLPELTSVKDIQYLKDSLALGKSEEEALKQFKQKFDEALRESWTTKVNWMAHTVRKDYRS

[2] = target: Phosphatidylinositol 4,5-bisphosphate 3-kinase catalytic subunit alpha isoform (Homo sapiens, UniProt P42336); assay: Inhibition of human recombinant His6-tagged PI3K p110alpha expressed in baculovirus infected cells using DiC8-PI(4,5)P2 as substrate after 20 mins by AlphaScreen assay
Chain of Phosphatidylinositol 4,5-bisphosphate 3-kinase catalytic subunit alpha isoform (P42336 whole entry, canonical isoform): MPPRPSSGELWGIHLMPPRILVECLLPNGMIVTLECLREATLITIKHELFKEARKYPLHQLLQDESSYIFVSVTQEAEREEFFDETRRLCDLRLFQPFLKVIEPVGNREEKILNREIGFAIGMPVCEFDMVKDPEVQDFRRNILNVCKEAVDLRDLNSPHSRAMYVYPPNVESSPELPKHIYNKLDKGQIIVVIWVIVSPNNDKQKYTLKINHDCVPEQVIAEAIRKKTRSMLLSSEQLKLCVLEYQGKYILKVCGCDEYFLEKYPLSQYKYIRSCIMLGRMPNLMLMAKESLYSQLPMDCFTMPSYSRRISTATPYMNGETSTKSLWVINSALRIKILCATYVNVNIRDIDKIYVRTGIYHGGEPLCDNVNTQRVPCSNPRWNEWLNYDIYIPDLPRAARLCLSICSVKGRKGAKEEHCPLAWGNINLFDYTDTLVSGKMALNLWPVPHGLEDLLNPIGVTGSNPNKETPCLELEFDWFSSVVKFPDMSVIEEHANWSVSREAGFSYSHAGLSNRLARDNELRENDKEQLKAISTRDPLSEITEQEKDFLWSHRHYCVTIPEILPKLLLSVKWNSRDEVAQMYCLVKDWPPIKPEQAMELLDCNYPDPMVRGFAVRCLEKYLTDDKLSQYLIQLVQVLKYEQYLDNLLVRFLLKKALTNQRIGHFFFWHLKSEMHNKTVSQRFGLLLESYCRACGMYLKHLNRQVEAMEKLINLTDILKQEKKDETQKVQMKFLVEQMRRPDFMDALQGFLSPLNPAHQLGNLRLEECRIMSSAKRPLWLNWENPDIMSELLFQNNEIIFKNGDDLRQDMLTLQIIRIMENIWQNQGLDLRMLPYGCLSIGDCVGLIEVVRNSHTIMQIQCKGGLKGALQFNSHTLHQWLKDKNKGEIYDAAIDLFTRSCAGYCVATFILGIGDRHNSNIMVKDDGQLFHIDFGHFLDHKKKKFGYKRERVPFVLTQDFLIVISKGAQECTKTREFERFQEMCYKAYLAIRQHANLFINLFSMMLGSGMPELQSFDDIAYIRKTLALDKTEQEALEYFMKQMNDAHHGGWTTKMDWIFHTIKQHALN

[3] = Lipophilicity, log D of the compound at pH 7.4 by HPLC analysis; type: physicochemical; settings: buffer
Procedure, shortened: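 LogD measured at pH 7.4 by HPLC.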

Cytochrome P450 3A4 = Cytochrome P450 3A4 (Homo sapiens, UniProt P08684); assay: Inhibition of CYP3A4; type: ADME
Chain of Cytochrome P450 3A4 (P08684 whole entry): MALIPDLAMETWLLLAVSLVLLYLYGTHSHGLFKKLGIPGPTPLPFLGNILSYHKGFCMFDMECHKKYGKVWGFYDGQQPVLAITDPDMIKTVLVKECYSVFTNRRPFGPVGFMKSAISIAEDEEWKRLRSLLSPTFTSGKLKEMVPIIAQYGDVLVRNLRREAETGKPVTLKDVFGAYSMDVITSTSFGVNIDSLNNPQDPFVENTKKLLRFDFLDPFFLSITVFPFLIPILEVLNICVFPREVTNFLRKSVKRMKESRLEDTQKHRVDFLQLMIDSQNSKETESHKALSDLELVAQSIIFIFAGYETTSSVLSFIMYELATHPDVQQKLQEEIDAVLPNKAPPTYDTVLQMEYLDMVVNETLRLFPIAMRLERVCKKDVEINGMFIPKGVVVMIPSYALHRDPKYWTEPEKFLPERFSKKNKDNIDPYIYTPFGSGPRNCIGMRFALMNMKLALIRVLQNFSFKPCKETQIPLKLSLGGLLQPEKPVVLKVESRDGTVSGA

Cytochrome P450 2C9 = Cytochrome P450 2C9 (Homo sapiens, UniProt P11712); assay: Inhibition of CYP2C9; type: ADME
Chain of Cytochrome P450 2C9 (P11712 whole entry): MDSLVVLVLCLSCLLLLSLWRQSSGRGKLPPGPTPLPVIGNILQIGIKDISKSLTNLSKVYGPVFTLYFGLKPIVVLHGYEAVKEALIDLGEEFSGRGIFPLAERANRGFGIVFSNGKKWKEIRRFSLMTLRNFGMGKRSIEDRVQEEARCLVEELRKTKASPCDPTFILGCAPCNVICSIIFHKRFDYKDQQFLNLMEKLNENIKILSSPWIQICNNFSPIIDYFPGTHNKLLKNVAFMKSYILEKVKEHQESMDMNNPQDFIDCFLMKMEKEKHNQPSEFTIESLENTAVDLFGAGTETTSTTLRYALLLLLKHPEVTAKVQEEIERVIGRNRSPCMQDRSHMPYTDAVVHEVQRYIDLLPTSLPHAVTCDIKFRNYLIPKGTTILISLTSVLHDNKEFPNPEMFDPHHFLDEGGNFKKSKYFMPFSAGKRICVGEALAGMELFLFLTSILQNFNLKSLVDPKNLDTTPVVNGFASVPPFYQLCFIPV

[4] = Toxicity in human adipocytes assessed as inhibition of insulin-induced glucose uptake; type: cell-based, Adipocyte
Rattus norvegicus = assay: Toxicity in overnight fasted Sprague-Dawley rat assessed as induction of insulin resistance administered as 30 mins infusion; type: organism-based; settings: in vivo, iv, 0.5 h
Procedure, shortened: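 Overnight fasted SD rats (N = 6) infused with 4 consecutive escalating doses, each over 30 min. Blood taken at the end of each interval for plasma exposure, glucose and insulin. HOMA index is glucose × insulin, normalized to vehicle controls (N = 4) and pretreatment medians. Mean ± SEM.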

SMILES	Ratio IC50 (Homo sapiens)	IC50 [1] [nM]	IC50 [2] [µM]	logD [3]	IC50 (Cytochrome P450 3A4) [nM]	IC50 (Cytochrome P450 2C9) [nM]	IC50 [4] [µM]	Activity (Rattus norvegicus)
C[C@@H]1CN(c2cc(N(CCO)Cc3cccc4ccccc34)[nH]c(=O)n2)CCO1	–	1000	349	1.9	–	–	–	–
CCN(Cc1cccc2ccccc12)c1cc(N2CCOCC2)nc(=O)[nH]1	628	130	82.8	2.5	–	–	–	–
O=c1nc(N2CCOCC2)cc(N(CCCO)Cc2cccc3ccccc23)[nH]1	524	100	51.5	1.75	–	–	–	–
CCC(O)CN(Cc1cccc2ccccc12)c1cc(N2CCOCC2)nc(=O)[nH]1 (stereo unspecified)	690	220	149	2.5	–	–	–	–
CC(C)(CO)CN(Cc1cccc2ccccc12)c1cc(N2CCOCC2)nc(=O)[nH]1	143	1400	205	3.15	–	–	–	–
Cc1cc([C@@H](C)Nc2ccccc2C(=O)O)c2nc(N3CCOCC3)cc(=O)n2c1 [AZD-6482]	–	–	–	–	–	–	4.4	Dose-dependent effect
O=c1nc(N2CCOCC2)cc(N(CCCCO)Cc2cccc3ccccc23)[nH]1	373	200	73.7	1.8	–	–	–	–
O=c1cc(-c2cn[nH]c2)nc(NCc2cccc3ccccc23)[nH]1	–	11000	62.3	1.9	–	–	–	–
COC1CN(c2cc(=O)[nH]c(NCc3cccc4ccccc34)n2)C1	–	24000	82.6	2.7	–	–	–	–
CC1CN(c2cc(=O)[nH]c(NCc3cccc4ccccc34)n2)CCO1 (stereo unspecified)	65	34	2.2	2.9	–	–	–	–

Further compounds by falling IC50 [1], results first:

Ratio IC50 (Homo sapiens)	IC50 [1] [nM]	IC50 [2] [µM]	logD [3]	IC50 (Cytochrome P450 3A4) [nM]	IC50 (Cytochrome P450 2C9) [nM]	SMILES	IC50 [4] [µM]	Activity (Rattus norvegicus)
–	31000	160	1.6	–	–	O=c1cc(N2CCC(O)CC2)nc(NCc2cccc3ccccc23)[nH]1	–	–
> 26	3100	> 83.3	1.4	–	–	CN(C)CCN(Cc1cccc2ccccc12)c1cc(N2CCOCC2)nc(=O)[nH]1	–	–
> 64	1200	> 83.3	1.5	–	–	CN(C)CCCN(Cc1cccc2ccccc12)c1cc(N2CCOCC2)nc(=O)[nH]1	–	–
58	980	56.9	3	–	–	O=c1nc(N2CCOCC2)cc(N(Cc2cccc3ccccc23)CC(O)C(F)(F)F)[nH]1 (stereo unspecified)	–	–
78	970	76	2.6	–	–	O=c1nc(N2CCOCC2)cc(N(Cc2cccc3ccccc23)C2CC2)[nH]1	–	–
355	600	212	2.37	–	–	CN(Cc1cccc2ccccc12)c1cc(N2CCOCC2)nc(=O)[nH]1	–	–
808	140	112	2	–	–	CC(O)CN(Cc1cccc2ccccc12)c1cc(N2CCOCC2)nc(=O)[nH]1 (stereo unspecified)	–	–
340	90	30.8	1.55	–	–	O=c1nc(N2CCOCC2)cc(N(CCO)Cc2cccc3ccccc23)[nH]1	–	–
–	7	0.84	2.6	700	400	Cc1cc(-c2cc(=O)[nH]c(NCc3cccc4ccccc34)n2)ccn1	–	–
